Test results reported in publication PMC10401000 (Proceedings of the National Academy of Sciences of the …, 2023).

Legend:
[1] = system: β2AR; settings: cited from earlier work
[2] = system: HASM cells; test: Magnetic twisting cytometry, HASM cell stiffness; format: cell-based, human; settings: 10 μM ISO
Method in brief: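 Magnetic twisting cytometry: integrin-anchored beads on serum-deprived, post-confluent HASM cells from nonasthma donors, plated at 30,000 cells/cm² on collagen I and kept serum-free for 24 h. Cells were pretreated ± 1 μM test compound for 30 min. […] Stiffness was normalized to each cell's baseline; linear mixed-effect model on log data; 463 to 473 cells.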

Row | SMILES | allosteric modulator activity at the β2AR [1] | time to peak relaxation [2] [min]
1 | Nc1nc(Nc2ccccc2)nc2ccc(Br)cc12 [AS408] | NAM for both ISO-mediated cAMP production and β-arrestin recruitment | –
2 | CC(C)NCC(O)c1ccc(O)c(O)c1 (centres unmarked) [ISO, isoproterenol] | – | 4 to 5
